Laboratory results from ChEMBL document CHEMBL5033992, “Discovery and Synthesis of a Pyrimidine-Based Aurora Kinase Inhibitor to Reduce Levels of MYC Oncoproteins” (J Med Chem, 2021).
The source made the active and inactive calls. No cut-off for these calls is given here.

Columns and labels:
[1] = Effect on cMYC protein expression level in human NCI-H82 cells assessed as fold change at 1 uM incubated for 24 hrs by Western blot analysis relative to control; format: functional
In short: (§1)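 Cells treated with compound at various concentrations for 24 h, then washed in PBS, lysed in Laemmli buffer and boiled 10 min. Lysates run on SDS-PAGE, transferred to PVDF and probed with antibodies, then AP- or HRP-conjugated secondaries with chemiluminescent detection. Loading control β-actin. NCI-H82 grown in RPMI1640 and SK-N-BE(2) in MEM, each with 10% FBS. Relative levels quantified from triplicate experiments.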

[2] = Effect on MYCN protein expression level in human SKNBE2 cells assessed as fold change at 1 uM incubated for 24 hrs by Western blot analysis relative to control; format: functional, SK-N-BE(2); in short: as §1
[3] = biological target: T1, Aurora kinase A (Homo sapiens) (UniProt O14965); experiment: Inhibition of recombinant GST-tagged N-terminal truncated human Aurora A (123 to 401 residues) expressed in Sf9 insect cell using tetra-LRRASLG peptide as substrate at 100 nM incubated for 120 mins by Kinase-Glo plus luminescent kinase assay relative to control
T1 sequence (whole entry): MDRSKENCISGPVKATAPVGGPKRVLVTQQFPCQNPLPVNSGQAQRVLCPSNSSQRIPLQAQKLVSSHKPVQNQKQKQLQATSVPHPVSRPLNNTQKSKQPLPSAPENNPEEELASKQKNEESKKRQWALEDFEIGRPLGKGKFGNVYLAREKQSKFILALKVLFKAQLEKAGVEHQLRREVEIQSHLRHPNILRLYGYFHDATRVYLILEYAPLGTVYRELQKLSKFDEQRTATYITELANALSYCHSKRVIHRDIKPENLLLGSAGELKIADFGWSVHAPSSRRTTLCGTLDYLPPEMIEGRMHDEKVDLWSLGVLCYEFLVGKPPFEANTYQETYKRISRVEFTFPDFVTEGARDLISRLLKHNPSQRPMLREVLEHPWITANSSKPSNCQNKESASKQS

[4] = Cmax in ICR mouse at 10 mg/kg, po measured up to 24 hrs by LC-MS/MS analysis; format: ADME, organism-based; set-up: route oral, dose 10 mg/kg, time <=24; settings: in vivo
[5] = AUC (0 to inf) in ICR mouse at 10 mg/kg, po measured up to 24 hrs by LC-MS/MS analysis; format: ADME, organism-based; set-up: route oral, dose 10 mg/kg, time <=24; settings: in vivo
[6] = Tmax in ICR mouse at 10 mg/kg, po measured up to 24 hrs by LC-MS/MS analysis; format: ADME, organism-based; settings: in vivo
[7] = Half life in ICR mouse at 10 mg/kg, po measured up to 24 hrs by LC-MS/MS analysis; format: ADME, organism-based; settings: in vivo
NCI-H82 [8] = experiment: Growth inhibition of human NCI-H82 cells assessed as reduction in cell viability after 72 hrs by PrestoBlue Cell Viability assay; format: functional, cell-based; settings: NCI-H82, 72 h
In short: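 Cells seeded at 5000–10,000 per well, grown 24 h in RPMI1640 with 10% FBS and antibiotics, then exposed to compound at 0–10 μM for 72 h. Viability read by PrestoBlue fluorescence. IC50 from triplicate eight-point titration.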

SK-N-BE(2) [9] = experiment: Growth inhibition of human SKNBE2 cells assessed as reduction in cell viability after 24 hrs by PrestoBlue Cell Viability assay; settings: SKNBE2, 24 h
SKNBE2 = experiment: Inhibition of Histone H3 phosphorylation in human SKNBE2cells assessed as reduction in phosphorylation at Ser 10 residue at 50 to 1000 nM after 24 hrs by Western blot analysis; settings: dose 50-1000 nM; in short: as §1
NCI-H82 [10] = experiment: Inhibition of Histone H3 phosphorylation in human NCI-H82 cells assessed as reduction in phosphorylation at Ser 10 residue at 50 to 1000 nM after 24 hrs by Western blot analysis; format: cell-based; settings: dose 50-1000 nM; in short: as §1
NCI-H82 [11] = experiment: Down regulation of Cyclin B1 expression in human NCI-H82 cells at 50 to 1000 nM after 24 hrs by Western blot analysis; format: functional, cell-based; settings: dose 50-1000 nM; in short: as §1
SK-N-BE(2) [12] = experiment: Down regulation of Cyclin B1 expression in human SKNBE2 cells at 50 to 1000 nM after 24 hrs by Western blot analysis; format: functional, cell-based; settings: dose 50-1000 nM; in short: as §1
NCI-H446 [13] = experiment: Induction of apoptosis in human NCI-H446 cells xenografted in athymic nu/nu nude mouse assessed as increase in cleaved PARP1 protein expression level at 100 mg/kg, po measured up to 24 hrs by Western blot analysis; settings: time hrs <=24
[14] = biological target: Aurora kinase B (Homo sapiens) (UniProt Q96GD4); experiment: Inhibition of Aurora B phosphorylation in human NCI-H82 cells assessed as reduction in phosphorylation at Thr 232 residue at 50 to 1000 nM after 24 hrs by Western blot analysis; format: cell-based; settings: dose 50-1000 nM; in short: as §1
Sequence of Aurora kinase B (Homo sapiens) (Q96GD4 whole entry): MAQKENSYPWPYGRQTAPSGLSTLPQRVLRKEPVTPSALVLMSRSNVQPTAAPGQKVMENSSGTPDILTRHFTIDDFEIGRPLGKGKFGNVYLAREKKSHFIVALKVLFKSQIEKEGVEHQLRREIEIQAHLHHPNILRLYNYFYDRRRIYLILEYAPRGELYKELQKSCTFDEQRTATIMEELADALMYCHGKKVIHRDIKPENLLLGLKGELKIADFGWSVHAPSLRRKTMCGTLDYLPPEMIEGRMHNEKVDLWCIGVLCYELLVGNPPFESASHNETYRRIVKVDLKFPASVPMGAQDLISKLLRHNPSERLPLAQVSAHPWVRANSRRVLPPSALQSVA

[15] = Inhibition of Histone H3 phosphorylation in human NCI-H446 cells xenografted in assessed as reduction in phosphorylation at Ser 10 residue at 100 mg/kg, po measured upto 8 hrs by western blot analysis relative to control
[16] = biological target: Aurora kinase B (Homo sapiens) (UniProt Q96GD4); experiment: Inhibition of Aurora B phosphorylation in human SKNBE2 cells assessed as reduction in phosphorylation at Thr 232 residue at 50 to 1000 nM after 24 hrs by Western blot analysis; format: cell-based; settings: dose 50-1000 nM; in short: as §1
[17] = Half life in ICR mouse at 2 mg/kg, iv measured up to 24 hrs by LC-MS/MS analysis; format: ADME, organism-based; settings: in vivo
[18] = Volume of distribution at steady state in ICR mouse at 2 mg/kg, iv measured up to 24 hrs by LC-MS/MS analysis; format: ADME, organism-based; settings: in vivo, read-out: Vdss
[19] = AUC (0 to inf) in ICR mouse at 2 mg/kg, iv measured up to 24 hrs by LC-MS/MS analysis; format: ADME, organism-based; set-up: route intravenous, dose 2 mg/kg, time <=24; settings: in vivo; for AUC(0-inf): ICR
NCI-H82 [20] = experiment: Induction of cell cycle arrest in human NCI-H82 cells at 1 uM after 24 hrs by Propidium iodide staining based flow cytometric analysis; format: functional
[21] = Oral bioavailability in ICR mouse at 10 mg/kg measured up to 24 hrs by LC-MS/MS analysis; format: ADME, organism-based; settings: in vivo
[22] = Clearance in ICR mouse at 2 mg/kg, iv measured up to 24 hrs by LC-MS/MS analysis; format: ADME, organism-based; settings: in vivo
NCI-H446 [23] = experiment: Anti-tumor activity against human NCI-H446 cells xenografted in athymic nu/nu nude mouse assessed as reduction in tumor volume at 50 to 100 mg/kg, po administered at 5 on-2-off for 2 to 4 weeks; format: functional, organism-based; settings: dose 50-100 mg/kg, time 2-4 weeks
In short: (§2)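 Male athymic nu/nu mice, 6 weeks old, inoculated subcutaneously with 1 × 10⁶ NCI-H446 cells in saline with 50% Matrigel. Dosing IV or oral, vehicle 5% dimethylacetamide/95% PEG400, on a 5-on-2-off schedule for 2–4 weeks once tumors reached ≥200 mm³. Caliper volume = length × width²/2; tumors and body weight measured at least twice weekly. ANOVA with Student–Newman–Keuls, P < 0.05.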

[24] = Toxicity in athymic nu/nu nude mouse xenografted with NCI-H446 cells assessed as reduction in body weight at 50 to 100 mg/kg, po administered at 5 on-2-off for 2 to 4 weeks relative to control; format: organism-based; set-up: scale not given: the % may be the effect or the level left; settings: in vivo, dose lower 50 mg/kg, time lower 2 weeks, dose upper 100 mg/kg, time upper 4 weeks; in short: as §2

Cc1cc(Nc2cc(N3CC[C@H](N(C)C)C3)nc(N[C@H]3CCN(C(=O)c4cccc(Cl)c4F)C3)n2)n[nH]1
fold change (FC) [1]: 0.996
fold change (FC) [2]: 0.809

CCN1CCN(c2cc(Nc3cc(C)[nH]n3)nc(N[C@H]3CCN(C(=O)c4ccc(C(F)(F)F)cc4F)C3)n2)CC1
inhibition [3]: < 50%

CCOC(=O)n1nc(Nc2cc(N3CCN(CC)CC3)nc(N[C@H]3CCN(C(=O)c4ccc(Cl)cc4F)C3)n2)cc1C
Cmax [4]: 274 ng/mL
AUC(0-inf) [5]: 961 ng·h/mL
Tmax [6]: 0.4 h
half-life [7]: 2.3 h

CCN1CCN(C(=O)Cc2ccc(Nc3ncc(F)c(Nc4ccc(C(=O)Nc5ccccc5Cl)cc4)n3)cc2)CC1
IC50 (NCI-H82 [8]): 1 nM
IC50 (SK-N-BE(2) [9]): 1 nM

COc1cc(Nc2ncc3c(n2)-c2ccc(Cl)cc2C(c2c(F)cccc2OC)=NC3)ccc1C(=O)O [ALISERTIB]
inhibition (SKNBE2): Active
inhibition (NCI-H82 [10]): Active
Activity (NCI-H82 [11]): Active
Activity (SK-N-BE(2) [12]): Active
Activity (NCI-H446 [13]): Active
inhibition [14]: Dose-Dependent Effect
inhibition in vivo at 100 mg/kg [15]: > 90%
inhibition [16]: Dose-Dependent Effect

CCN1CCN(c2cc(Nc3cc(C)[nH]n3)nc(N[C@H]3CCN(C(=O)c4cccc(Cl)c4F)C3)n2)CC1
fold change (FC) [2]: 0.741

CCN1CCN(c2cc(Nc3cc(C)[nH]n3)nc(N[C@H]3CCN(C(=O)c4ccccc4)C3)n2)CC1
fold change (FC) [1]: 0.93
fold change (FC) [2]: 0.919

CCC(=O)n1nc(Nc2cc(N3CCN(CC)CC3)nc(N[C@H]3CCN(C(=O)c4ccc(Cl)cc4F)C3)n2)cc1C
half-life [17]: 1 h
Cmax [4]: 114 ng/mL
Vd [18]: 0.9 L/kg
AUC(0-inf) [5]: 243 ng·h/mL
Tmax [6]: 0.4 h
AUC ([19]; 24 h): 351 ng·h/mL
half-life [7]: 1.9 h

CCN(CCCOc1ccc2c(Nc3cc(CC(=O)Nc4cccc(F)c4)[nH]n3)ncnc2c1)CCOP(=O)(O)O [BARASERTIB]
IC50 (NCI-H82 [8]): 1 nM
IC50 (SK-N-BE(2) [9]): 1 nM
Activity (NCI-H82 [20]): Active

CCN1CCN(c2cc(Nc3cc(C)[nH]n3)nc(N[C@H]3CCN(S(=O)(=O)c4ccc(Cl)cc4F)C3)n2)CC1
inhibition [3]: < 50%

Cc1cc(Nc2cc(N3CC(N(C)C)C3)nc(N[C@H]3CCN(C(=O)c4cccc(Cl)c4F)C3)n2)n[nH]1
fold change (FC) [1]: 1.084
fold change (FC) [2]: 0.754

CCN1CCN(c2cc(Nc3cc(C)nn3C(=O)C(C)(C)C)nc(N[C@H]3CCN(C(=O)c4ccc(Cl)cc4F)C3)n2)CC1
half-life [17]: 5.5 h
Cmax [4]: 36.1 ng/mL
Vd [18]: 18.8 L/kg
AUC(0-inf) [5]: 157 ng·h/mL
Tmax [6]: 1.4 h
AUC(0-inf) [19]: 401 ng·h/mL
bioavailability [21]: 7.8%
half-life [7]: 2.2 h
clearance [22]: 73.3 mL/min/kg

Cc1cc(Nc2cc(N(C)CCN(C)C)nc(N[C@H]3CCN(C(=O)c4cccc(Cl)c4F)C3)n2)n[nH]1
fold change (FC) [1]: 0.911
fold change (FC) [2]: 0.805

CCOC(=O)n1nc(C)cc1Nc1cc(N2CCN(CC)CC2)nc(N[C@H]2CCN(C(=O)c3ccc(Cl)cc3F)C2)n1
half-life [17]: 5.8 h
Cmax [4]: 1090 ng/mL
Vd [18]: 2.8 L/kg
AUC(0-inf) [5]: 4050 ng·h/mL
Activity (NCI-H446 [23]): Dose-Dependent Effect
Tmax [6]: 0.3 h
AUC(0-inf) [19]: 1480 ng·h/mL
bioavailability [21]: 54.5%
half-life [7]: 2.7 h
clearance [22]: 20 mL/min/kg
Activity [24]: < 5%

CCN1CCN(c2cc(Nc3cc(C)nn3C(=O)OC(C)(C)C)nc(N[C@H]3CCN(C(=O)c4ccc(Cl)cc4F)C3)n2)CC1
half-life [17]: 5 h
Cmax [4]: 690 ng/mL
Vd [18]: 4.9 L/kg
AUC(0-inf) [5]: 1130 ng·h/mL
Tmax [6]: 0.5 h
AUC(0-inf) [19]: 780 ng·h/mL
bioavailability [21]: 28.9%
half-life [7]: 3.3 h
clearance [22]: 38 mL/min/kg

CCN1CCN(c2cc(Nc3cc(C)[nH]n3)nc(N[C@H]3CCN(C(=O)c4ccc(Cl)nc4F)C3)n2)CC1
inhibition [3]: < 50%

CCN1CCN(c2cc(Nc3cc(C)[nH]n3)nc(N[C@H]3CCN(C(=O)c4cc(F)c(F)cc4F)C3)n2)CC1
inhibition [3]: < 50%

CCN1CCN(c2cc(Nc3cc(C)[nH]n3)nc(N[C@H]3CCN(C(=O)c4cc(F)c(Cl)c(F)c4)C3)n2)CC1
inhibition [3]: < 50%

Cc1cc(Nc2cc(N3CCN(C)CC3)nc(N[C@H]3CCN(C(=O)c4cccc(Cl)c4F)C3)n2)n[nH]1
fold change (FC) [1]: 0.843
fold change (FC) [2]: 0.815
